Data published in ChEMBL document CHEMBL3286203, “Reactive oxygen species (ROS) inducible DNA cross-linking agents and their effect on cancer cells and normal lymphocytes” (J Med Chem, 2014).
Active and inactive are the calls of the source. No cut-off for these calls is given here.

Tests used:
HOP-62 = assay: Cytotoxicity against human HOP62 cells after 48 hrs by SRB assay; format: functional; settings: HOP-62, 48 h
In short: (§1)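 GI50 was determined in the NCI Developmental Therapeutics Program in vitro 60-line cancer screen. Tumour lines were maintained in RPMI 1640 containing 5% FBS and 2 mM L-glutamine. Cells were inoculated at 5000–40 000 cells/well according to each line's doubling time before drug exposure.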

HOP-92 = assay: Cytotoxicity against human HOP92 cells after 48 hrs by SRB assay; format: functional; settings: HOP-92, 48 h; in short: as §1
NCI-H226 = assay: Cytotoxicity against human NCI-H226 cells after 48 hrs by SRB assay; format: functional; settings: NCI-H226, 48 h
In short: (§2)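 GI50 from the NCI Developmental Therapeutics Program in vitro human tumor cell screen. Cell lines were maintained in RPMI 1640 with 5% fetal bovine serum and 2 mM L-glutamine. They were seeded at 5000–40 000 cells/well, depending on each line's doubling time, then exposed to drug for 48 h at 37 °C, 5% CO2.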

NCI-H23 = assay: Cytotoxicity against human NCI-H23 cells after 48 hrs by SRB assay; format: functional; settings: NCI-H23, 48 h; in short: as §2
NCI-H522 = assay: Cytotoxicity against human NCI-H522 cells after 48 hrs by SRB assay; format: functional; settings: NCI-H522, 48 h; in short: as §2
COLO 205 = assay: Cytotoxicity against human COLO205 cells after 48 hrs by SRB assay; format: functional; settings: COLO 205, 48 h; in short: as §1
HCC 2998 = assay: Cytotoxicity against human HCC2998 cells after 48 hrs by SRB assay; format: functional; settings: HCC 2998, 48 h; in short: as §1
HCT-116 = assay: Cytotoxicity against human HCT116 cells after 48 hrs by SRB assay; format: functional; settings: HCT-116, 48 h; in short: as §1
HT-29 = assay: Cytotoxicity against human HT-29 cells after 48 hrs by SRB assay; format: functional; settings: HT-29, 48 h; in short: as §1
KM12 = assay: Cytotoxicity against human KM12 cells after 48 hrs by SRB assay; format: functional; settings: KM12, 48 h; in short: as §1
SF-268 = assay: Cytotoxicity against human SF268 cells after 48 hrs by SRB assay; format: functional; settings: SF-268, 48 h; in short: as §2
SF-295 = assay: Cytotoxicity against human SF295 cells after 48 hrs by SRB assay; format: functional; settings: SF-295, 48 h; in short: as §2
SNB-75 = assay: Cytotoxicity against human SNB75 cells after 48 hrs by SRB assay; format: functional; settings: SNB-75, 48 h
In short: (§3)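 GI50 from the NCI-60 DTP human tumour line screen. Lines grown in RPMI 1640 with 5% fetal bovine serum and 2 mM L-glutamine, plated at 5000–40 000 cells/well according to doubling time. Incubated 48 h at 37 °C, 5% CO2.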

U-251 = assay: Cytotoxicity against human U251 cells after 48 hrs by SRB assay; format: functional; settings: U-251, 48 h; in short: as §3
Malme-3M = assay: Cytotoxicity against human MALME-3M cells after 48 hrs by SRB assay; format: functional; in short: as §1
M14 = assay: Cytotoxicity against human M14 cells after 48 hrs by SRB assay; format: functional; settings: M14, 48 h; in short: as §1
SK-MEL-2 = assay: Cytotoxicity against human SK-MEL-2 cells after 48 hrs by SRB assay; format: functional; settings: SK-MEL-2, 48 h; in short: as §2
SK-MEL-28 = assay: Cytotoxicity against human SK-MEL-28 cells after 48 hrs by SRB assay; format: functional; settings: SK-MEL-28, 48 h; in short: as §2
[1] = Cytotoxicity against human UACC62 cells after 48 hrs by SRB assay; format: functional; settings: UACC-62, 48 h; in short: as §3
[2] = Cytotoxicity against human OVCAR3 cells after 48 hrs by SRB assay; format: functional; settings: OVCAR-3, 48 h; in short: as §2
[3] = Cytotoxicity against human OVCAR4 cells after 48 hrs by SRB assay; format: functional; settings: OVCAR-4, 48 h; in short: as §2
[4] = Cytotoxicity against human OVCAR5 cells after 48 hrs by SRB assay; format: functional; settings: OVCAR-5, 48 h; in short: as §2
SK-OV-3 = assay: Cytotoxicity against human SKOV3 cells after 48 hrs by SRB assay; format: functional; settings: SK-OV-3, 48 h; in short: as §2
786-0 = assay: Cytotoxicity against human 786-0 cells after 48 hrs by SRB assay; format: functional; settings: 786-0, 48 h; in short: as §1
ACHN = assay: Cytotoxicity against human ACHN cells after 48 hrs by SRB assay; format: functional; in short: as §1
CAKI-1 = assay: Cytotoxicity against human Caki1 cells after 48 hrs by SRB assay; format: functional; settings: CAKI-1, 48 h; in short: as §1
RXF 393 = assay: Cytotoxicity against human RXF393 cells after 48 hrs by SRB assay; format: functional; settings: RXF 393, 48 h; in short: as §2
SN12C = assay: Cytotoxicity against human SN12C cells after 48 hrs by SRB assay; format: functional; in short: as §2
[5] = Cytotoxicity against human UO31 cells after 48 hrs by SRB assay; format: functional; settings: UO-31, 48 h; in short: as §3
DU-145 = assay: Cytotoxicity against human DU145 cells after 48 hrs by SRB assay; format: functional; settings: DU-145, 48 h; in short: as §1
[6] = Cytotoxicity against human Hs578T cells after 48 hrs by SRB assay; format: functional; settings: Hs-578T; in short: as §1
T47D = assay: Cytotoxicity against human T47D cells after 48 hrs by SRB assay; format: functional; in short: as §3
[7] = Induction of [32P]-labeled 49-mer oligonucleotide duplex DNA 12 interstrand cross-linking (unknown origin) at purine nucleotide site using compound radiolabeled at 5' of 12a in phosphate buffer at pH 7 at 90 degC after 30 mins by PAGE
In short: (§4)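 Cross-linked duplex, with strand 12a 32P-labelled at the 5′ end, heated at 90 °C either in phosphate buffer pH 7.0 or in 1.0 M piperidine. Cleavage sites were assigned by denaturing PAGE against G + A sequencing and Fe·EDTA markers.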

[8] = Induction of [32P]-labeled 49-mer oligonucleotide duplex DNA 12 interstrand cross-linking (unknown origin) at purine nucleotide site using compound radiolabeled at 5' of 12b in phosphate buffer at pH 7 at 90 degC after 30 mins by PAGE
[9] = Induction of [32P]-labeled 49-mer oligonucleotide duplex DNA 12 interstrand cross-linking (unknown origin) at purine nucleotide site using compound radiolabeled at 5' of 12a at 90 deg C after 30 mins by PAGE in presence of piperidine; in short: as §4
[10] = Induction of [32P]-labeled 49-mer oligonucleotide duplex DNA 12 interstrand cross-linking (unknown origin) at purine nucleotide site using compound radiolabeled at 5' of 12b at 90 deg C after 30 mins by PAGE in presence of piperidine
[11] = Induction of [32P]-labeled 49-mer oligonucleotide duplex DNA 12 interstrand cross-linking (unknown origin) at purine nucleotide site using compound radiolabeled at 3' of 12a at 90 deg C after 30 mins by PAGE in presence of piperidine
CCRF-CEM = assay: Cytotoxicity against human CCRF-CEM cells after 48 hrs by SRB assay; format: functional; in short: as §1
K562 = assay: Cytotoxicity against human K562 cells after 48 hrs by SRB assay; format: functional; settings: K562, 48 h; in short: as §1
MOLT-4 = assay: Cytotoxicity against human MOLT4 cells after 48 hrs by SRB assay; format: functional; settings: MOLT-4, 48 h; in short: as §2
[12] = Cytotoxicity against human EKVX cells after 48 hrs by SRB assay; format: functional; in short: as §1

Compound: CC1(C)OB(c2ccc(N(CCCl)CCCl)cc2)OC1(C)C
- GI50 (HOP-62): 10.9 µM
- GI50 (HOP-92): 9.24 µM
- GI50 (NCI-H226): 12.9 µM
- GI50 (NCI-H23): 4.57 µM
- GI50 (NCI-H522): 6.59 µM
- GI50 (COLO 205): 11.6 µM
- GI50 (HCC 2998): 14.9 µM
- GI50 (HCT-116): 11.6 µM
- GI50 (HT-29): 13.8 µM
- GI50 (KM12): 14.9 µM
- GI50 (SF-268): 4.61 µM
- GI50 (SF-295): 2.11 µM
- GI50 (SNB-75): 7.98 µM
- GI50 (U-251): 3.75 µM
- GI50 (Malme-3M): 17.5 µM
- GI50 (M14): 5.1 µM
- GI50 (SK-MEL-2): 22.1 µM
- GI50 (SK-MEL-28): 21 µM
- GI50 [1]: 6.12 µM
- GI50 [2]: 14.6 µM
- GI50 [3]: 17.4 µM
- GI50 [4]: 21.6 µM
- GI50 (SK-OV-3): 8.03 µM
- GI50 (786-0): 5.35 µM
- GI50 (ACHN): 3.64 µM
- GI50 (CAKI-1): 2.78 µM
- GI50 (RXF 393): 10.3 µM
- GI50 (SN12C): 4.11 µM
- GI50 [5]: 5.78 µM
- GI50 (DU-145): 4.25 µM
- GI50 [6]: 26.2 µM
- GI50 (T47D): 10.7 µM
- Activity [7]: Active
- Activity [8]: Active
- Activity [9]: Active
- Activity [10]: Active
- Activity [11]: Active
- GI50 (CCRF-CEM): 3.34 µM
- GI50 (K562): 17.2 µM
- GI50 (MOLT-4): 3.48 µM
- GI50 [12]: 18.6 µM

Compound: CC1(C)OB(c2ccc(N(CCBr)CCBr)cc2)OC1(C)C
- Activity [7]: Active
- Activity [8]: Active
- Activity [9]: Active
- Activity [10]: Active
- Activity [11]: Active

Compound: CC1(C)OB(c2ccc(N(CCCl)CCBr)cc2)OC1(C)C
- GI50 (HOP-62): 10.9 µM
- GI50 (HOP-92): 12.8 µM
- GI50 (NCI-H226): 11.9 µM
- GI50 (NCI-H23): 5.38 µM
- GI50 (NCI-H522): 11.7 µM
- GI50 (COLO 205): 11.4 µM
- GI50 (HCC 2998): 24 µM
- GI50 (HCT-116): 13.9 µM
- GI50 (HT-29): 18.8 µM
- GI50 (KM12): 31.3 µM
- GI50 (SF-268): 4.9 µM
- GI50 (SF-295): 2.64 µM
- GI50 (SNB-75): 10.7 µM
- GI50 (U-251): 5.07 µM
- GI50 (Malme-3M): 18.4 µM
- GI50 (M14): 7.86 µM
- GI50 (SK-MEL-2): 20.8 µM
- GI50 (SK-MEL-28): 20.6 µM
- GI50 [1]: 9.38 µM
- GI50 [2]: 15 µM
- GI50 [3]: 14.4 µM
- GI50 [4]: 25.9 µM
- GI50 (SK-OV-3): 9.25 µM
- GI50 (786-0): 8.95 µM
- GI50 (ACHN): 3.4 µM
- GI50 (CAKI-1): 3.52 µM
- GI50 (RXF 393): 10.4 µM
- GI50 (SN12C): 4.45 µM
- GI50 [5]: 6.51 µM
- GI50 (DU-145): 6.69 µM
- GI50 [6]: 27.4 µM
- GI50 (T47D): 12 µM
- Activity [7]: Active
- Activity [8]: Active
- Activity [9]: Active
- Activity [10]: Active
- Activity [11]: Active
- GI50 (CCRF-CEM): 5.03 µM
- GI50 (K562): 22.6 µM
- GI50 (MOLT-4): 3.69 µM
- GI50 [12]: 22.5 µM

Compound: CC1(C)OB(c2ccc(N(CCBr)CCOS(C)(=O)=O)cc2)OC1(C)C
- Activity [7]: Active
- Activity [8]: Active
- Activity [9]: Active
- Activity [10]: Active
- Activity [11]: Active

Compound: CC1(C)OB(c2ccc(N(CCCl)CCOS(C)(=O)=O)cc2)OC1(C)C
- GI50 (HOP-62): 8.85 µM
- GI50 (HOP-92): 11.5 µM
- GI50 (NCI-H226): 10.4 µM
- GI50 (NCI-H23): 4.7 µM
- GI50 (NCI-H522): 5.99 µM
- GI50 (COLO 205): 11 µM
- GI50 (HCC 2998): 14.6 µM
- GI50 (HCT-116): 11.1 µM
- GI50 (HT-29): 14.6 µM
- GI50 (KM12): 25.8 µM
- GI50 (SF-268): 5.39 µM
- GI50 (SF-295): 2.99 µM
- GI50 (SNB-75): 5.85 µM
- GI50 (U-251): 0.7 µM
- GI50 (Malme-3M): 14 µM
- GI50 (M14): 5.68 µM
- GI50 (SK-MEL-2): 21.5 µM
- GI50 (SK-MEL-28): 15.6 µM
- GI50 [1]: 5.83 µM
- GI50 [2]: 13.4 µM
- GI50 [3]: 13.9 µM
- GI50 [4]: 22.9 µM
- GI50 (SK-OV-3): 8.96 µM
- GI50 (786-0): 6.55 µM
- GI50 (ACHN): 3.03 µM
- GI50 (CAKI-1): 3.1 µM
- GI50 (RXF 393): 5.71 µM
- GI50 (SN12C): 4.4 µM
- GI50 [5]: 6.18 µM
- GI50 (DU-145): 4.52 µM
- GI50 [6]: 24.1 µM
- GI50 (T47D): 8.49 µM
- Activity [7]: Active
- Activity [8]: Active
- Activity [9]: Active
- Activity [10]: Active
- Activity [11]: Active
- GI50 (CCRF-CEM): 4.01 µM
- GI50 (K562): 19 µM
- GI50 (MOLT-4): 3.74 µM
- GI50 [12]: 24.5 µM
